According to ChEMBL document CHEMBL1123789, “Synthesis of beta-carboline-benzodiazepine hybrid molecules: use of the known structural requirements for benzodiazepine and beta-carboline binding in designing a novel, high-affinity ligand for the benzodiazepine receptor” (J Med Chem, 1987):

What was measured:
[1] = molecular target: GABA-A receptor; anion channel; assay: Displacement of [3H]flunitrazepam from GABA-A benzodiazepine receptor of rat cerebral cortex membrane; assay type: tissue-based
Procedure, shortened: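 Rat cerebral cortex homogenised in ice-cold 50 mM Tris-HCl pH 7.4, washed by centrifugation, frozen at -20 °C ≥24 h. Filtration on glass fibre, scintillation counting, duplicates; IC50 by Hofstee analysis.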

[2] = molecular target: GABA-A receptor; anion channel; assay: Displacement of [3H]beta-CCE from GABA-A benzodiazepine receptor of rat cerebral cortex membranes; assay type: cell membranes, Membrane
Procedure, shortened: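 Rat cerebral cortex membranes, washed in 50 mM Tris-HCl pH 7.4, stored at −20 °C for at least 24 h. 60 µg protein incubated 60 min at 0 °C with 0.4 nM [3H]-β-CCE (final) and test compound from 5×10^-10 to 10^-5 M. Nonspecific binding was defined with 1 µM unlabeled β-CCE. Bound ligand collected by GF/B filtration and counted by scintillation. Duplicates; IC50 from Hofstee analysis.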

[3] = molecular target: T1, GABA-A receptor; anion channel (Mus musculus) (UniProt Q8BHJ7+P26048+Q8QZW7+P50571+Q9R0Y8+P22723+A2AMW3+P62812+Q9JLF1+P26049+P22933+Q9D6F4+P63080+P27681+P16305); assay: In vivo binding of [3H]flunitrazepam to GABA-A benzodiazepine receptor of mouse cerebellum after maximal Diazepam (10mg/kg, 40 min); assay type: organism-based
Procedure, shortened: (§1)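 Nonspecific in vivo binding. Diazepam 10 mg/kg was given to male Swiss mice 40 min before iv [3H]flunitrazepam (200 µCi/kg) and 60 min before decapitation. Cerebellum, cortex and hippocampus were homogenized in cold 50 mM Tris-HCl pH 7.4. Crude homogenate (12 mg wet tissue) was filtered on GF/B and counted, as pCi/mg wet tissue.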

[4] = molecular target: T1, GABA-A receptor; anion channel (Mus musculus); assay: In vivo binding of [3H]flunitrazepam to GABA-A benzodiazepine receptor of mouse hippocampus after maximal Diazepam (10 mg/kg, 40 min); assay type: organism-based; procedure, shortened: as §1
[5] = molecular target: T1, GABA-A receptor; anion channel (Mus musculus); assay: In vivo displacement of [3H]flunitrazepam to GABA-A benzodiazepine receptor of mouse cerebellum at 10 mg/kg, 10 min; assay type: organism-based; set-up: dose 10 mg/kg
Procedure, shortened: (§2)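 Male Swiss mice received [3H]flunitrazepam 200 µCi/kg iv via tail vein. Test compound, 10 mg/kg suspended in Tween 80, was given 10 min later and 10 min before decapitation. Cerebellum, cortex and hippocampus were homogenized in cold 50 mM Tris-HCl pH 7.4. Crude homogenate (12 mg wet tissue) was filtered on GF/B and counted, as pCi/mg wet tissue.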

[6] = molecular target: T1, GABA-A receptor; anion channel (Mus musculus); assay: In vivo total binding of [3H]flunitrazepam (200uCi/kg, 20 min) to GABA-A benzodiazepine receptor of mouse hippocampus; assay type: organism-based
Procedure, shortened: (§3)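 Male Swiss mice received [3H]flunitrazepam 200 µCi/kg in saline via tail vein, 20 min before decapitation. Cerebellum, cortex and hippocampus were dissected on ice and homogenized in ice-cold 50 mM Tris-HCl pH 7.4. Two 600-µL aliquots (12 mg wet tissue) were filtered on GF/B, washed twice and counted. Results given as pCi/mg wet tissue.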

[7] = molecular target: T1, GABA-A receptor; anion channel (Mus musculus); assay: In vivo displacement of [3H]flunitrazepam to GABA-A benzodiazepine receptor of mouse hippocampus at 10 mg/kg, 10 min; assay type: organism-based; set-up: dose 10 mg/kg; procedure, shortened: as §2
[8] = molecular target: T1, GABA-A receptor; anion channel (Mus musculus); assay: In vivo total binding of [3H]flunitrazepam (200uCi/kg, 20 min) to GABA-A benzodiazepine receptor of mouse cerebellum; assay type: organism-based; procedure, shortened: as §3
[9] = molecular target: T1, GABA-A receptor; anion channel (Mus musculus); assay: In vivo binding of [3H]flunitrazepam to GABA-A benzodiazepine receptor of mouse cortex after maximal Diazepam (10 mg/kg, 40 min); assay type: organism-based; procedure, shortened: as §1
[10] = molecular target: T1, GABA-A receptor; anion channel (Mus musculus); assay: In vivo displacement of [3H]flunitrazepam to GABA-A benzodiazepine receptor of mouse cortex at 10 mg/kg, 10 min; assay type: organism-based; set-up: dose 10 mg/kg; procedure, shortened: as §2
[11] = molecular target: T1, GABA-A receptor; anion channel (Mus musculus); assay: In vivo total binding of [3H]flunitrazepam (200uCi/kg, 20 min) to GABA-A benzodiazepine receptor of mouse cortex; assay type: organism-based; procedure, shortened: as §3

`CN1C(=O)CN=C(c2ccccc2F)c2cc([N+](=O)[O-])ccc21` [FLUNITRAZEPAM] showed an IC50 [1] of 3 nM and an IC50 [2] of 8 nM.
`CCOC(=O)C1=CC2c3ccccc3NC2C=N1` (stereo unspecified) showed an IC50 [1] of 2.5 nM and an IC50 [2] of 6 nM.
With `O=C1Nc2ccccc2CN2Cc3[nH]c4ccccc4c3CC12` (stereo unspecified) the IC50 [1] was > 100000 nM and the IC50 [2] was > 100000 nM.
`O=C1Nc2ccccc2Cn2cc3nc4ccccc4c-3cc21` was tested, and the IC50 [1] was 6000 nM and the IC50 [2] was 2000 nM.
In the case of `O=C1Nc2ccccc2C(=O)N2Cc3[nH]c4ccccc4c3CC12` (stereo unspecified), the IC50 [1] is reported as > 100000 nM and the IC50 [2] is reported as > 100000 nM.
With `O=c1[nH]c2ccccc2c(=O)n2cc3nc4ccccc4c-3cc12` the Binding [3] was 24.1 pCi mg-1, the IC50 [1] was 23 nM and the Binding [4] was 25.6 pCi mg-1. For the same molecule, the Total binding [5] was 78.8 pCi mg-1, the Total binding [6] was 95.5 pCi mg-1 and the Total binding [7] was 96.8 pCi mg-1. For the same molecule, the Total binding [8] was 71.2 pCi mg-1, the IC50 [2] was 47 nM and the Binding [9] was 26.7 pCi mg-1. The Total binding [10] was 88 pCi mg-1 and the Total binding [11] was 85 pCi mg-1.
